High-throughput results from PubChem BioAssay.
M5 antag – blocks acetylcholine activation of human M5 receptor. P08912. CHO-hM5 cells, Fluo-8 calcium fluorescence, ACh EC80. inhibition, % at 3 µM. hit rate 0.59% among 360,000;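 active = inhibition above a per-plate cutoff, the mean of that plate's test compounds plus 3 SD, cut at about 27% in these data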
CHRM4 agonist – agonists of human muscarinic M4 receptor (CHRM4); P08173; CHO-K1 hM4/Gqi5, Fluo-8 calcium fluorescence; vehicle 0%, full acetylcholine response 100%; activation, % at 3 µM; hit rate 0.14% among 360,000; AID 624127;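 active = activation above the run mean over all test wells plus 3 SD, cut at about 32% in these data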;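 note: peak over basal fluorescence ratio per well then scaled between controls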
Target sequence (P08173 whole entry, looked up): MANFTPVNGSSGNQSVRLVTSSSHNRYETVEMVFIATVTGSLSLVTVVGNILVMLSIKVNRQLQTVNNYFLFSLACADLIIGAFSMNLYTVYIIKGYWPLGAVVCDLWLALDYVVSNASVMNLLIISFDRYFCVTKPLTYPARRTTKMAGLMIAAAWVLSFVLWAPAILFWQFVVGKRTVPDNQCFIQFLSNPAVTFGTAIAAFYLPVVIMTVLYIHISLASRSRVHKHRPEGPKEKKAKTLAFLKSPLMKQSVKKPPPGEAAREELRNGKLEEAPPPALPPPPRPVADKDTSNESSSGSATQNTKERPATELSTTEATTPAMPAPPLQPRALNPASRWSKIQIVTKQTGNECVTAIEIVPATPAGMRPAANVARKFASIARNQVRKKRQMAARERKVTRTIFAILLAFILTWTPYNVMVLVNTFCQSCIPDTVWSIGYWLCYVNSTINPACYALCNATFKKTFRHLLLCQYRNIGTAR
M5 ag – agonists of human muscarinic M5 receptor (CHRM5). AID 624037. CHO-K1 hM5 cells, Fluo-8 calcium fluorescence; 0% DMSO wells, 100% maximal acetylcholine response. P08912. hit rate 0.19% among 360,000. activation, % at 3 µM;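 active = activation above the run's mean over test compounds plus 3 SD, cut at about 23% in these data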;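 note: signal is peak over basal fluorescence ratio across the kinetic read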
M4 antag – CHRM4 antagonism in calcium assay | CHO-hM4 cells, ACh EC80, Fluo-8 calcium fluorescence | inhibition, % at 3 µM | hit rate 0.73% among 360,000 | AID 624125;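 active = inhibition above its plate's cutoff, the mean inhibition of sample wells plus 3 SD, cut at about 27% in these data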
CHRM4 PAM – CHRM4 positive allosteric modulation. hit rate 0.4% among 360,000. activation, % at 3 µM. CHO-K1 hM4/Gqi5, Fluo-8 calcium fluorescence, ACh EC20; 0% = ACh EC20, 100% = maximal ACh. P08173;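 active = activation above its plate's cutoff, the mean activation of sample wells plus 3 SD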
M5 PAM – CHRM5 positive allosteric modulation. CHO-K1 hM5, Fluo-8 calcium, ACh EC20 PAM; 0% = ACh EC20, 100% = ACh EC100. hit rate 0.3% among 360,000. P08912. activation, % at 3 µM. AID 624038;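 active = activation above the run cutoff, the mean activation of all test compounds plus 3 SD, cut at about 18% in these data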
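Assay system: CHO-K1 hM5 cells. Also added: acetylcholine at EC20 concentration, added after compound. Dosing: 3 µM, single dose. Times: compound preincubation 140 s before EC20 acetylcholine addition. Signal: Fluo-8 calcium fluorescence. Measure: % activation relative to EC20 and EC100 ACh responses. Repeats: singlicate, one well per test compound.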
Numbers stand for hits; 0 = inactive. In the library only some 1.8% were active in any assay of this set; here they are far more common.

SMILES	M5 antag	CHRM4 agonist	M5 ag	M4 antag	CHRM4 PAM	M5 PAM
CNC(=O)c1nnsc1S(=O)c1ccc(Cl)cc1 (stereo not given)	0	0	0	28	0	0
COc1ccc(C)cc1S(=O)(=O)N1CCC(C(=O)NC2CCCC2)CC1	0	0	0	0	20	0
N=C(N)n1ncc2c1CCCC2=O	0	0	0	0	0	0
CCc1cc(C(=O)NCC(C)(C)N2CCOCC2)sc1C	0	0	0	0	0	0
O=C(Nc1cc(Cl)ccc1N1CCCC1)C1=COCCO1	0	0	0	0	0	0
C[C@H](CO)N1C[C@H](C)[C@@H](CN(C)C(=O)NC2CCCCC2)Oc2ccc(NC(=O)CCC(F)(F)F)cc2C1=O	0	0	0	0	24.3	0
N#CC(C#N)=C1C=CC=CN1/C(=C\c1ccco1)C(=O)c1ccc(Br)cc1	0	0	0	69	0	0
COc1cc(/C=C2\SC(=S)N(NC(=O)c3cccc(O)c3)C2=O)ccc1O	0	36.1	0	0	0	0
COc1cc(/C=C2/C(=O)NN(c3ccc(Cl)cc3)C2=O)cc(Br)c1O	0	0	0	0	0	20
S=C(NCc1ccncc1)Nc1cccc(Cl)c1	0	0	0	0	0	0
CC1=C(C(=O)N(C)C)CC(CC(=O)NCC2CCCCC2)C(=O)N1Cc1ccccc1 (stereo not given)	0	0	0	0	0	0
Clc1cccc2c1Sc1ccccc1CC2N1CCNCC1 (stereo not given)	78	0	0	68	0	0
CC(C#Cc1ccc2c(c1)COc1c3ccccc3nn1-2)OC(C)(C)C (stereo not given)	0	0	0	0	0	0
C[C@@H]1CN([C@H](C)CO)C(=O)CCCn2nncc2CO[C@H]1CN(C)Cc1cccnc1	0	0	0	0	0	0
CCOC(=O)C1(C)CCCN(C(=O)Cc2ccc3ccccc3c2)C1 (stereo not given)	0	0	0	0	0	0
C[C@@H]1CN(Cc2nc(-c3cccs3)no2)C[C@H](C)O1	0	0	0	27	0	0
O=C(Nc1ccc(OC(F)(F)F)cc1)c1cccc(-n2cnnn2)c1	0	0	0	0	0	0
COc1ccc(OC)c(C2C(C(=O)c3ccc(C)o3)=C(O)C(=O)N2CCCN2CCOCC2)c1 (stereo not given)	0	0	0	0	0	22.7
COc1ccc(CCNC(=O)CSc2nn3c(=O)c(C)nnc3s2)cc1OC	0	0	0	0	17	0
COc1ccc(CNS(=O)(=O)c2ccc3c(c2)N(C)CCO3)cc1	28.9	0	0	0	0	0
Nc1ccc2c3c(cccc13)C(=O)N(c1ccccc1)C2=O	0	70	45	31	0	0
O=C(CN1C(=O)CCS(=O)(=O)c2ccccc21)Nc1ccc(Cl)cc1	0	0	0	0	0	0
CCOC(=O)c1ccc(NC(=O)c2ncn3c2C(=O)NC[C@H]3C)cc1	0	0	0	0	0	0
CC(=O)Nc1ccccc1-c1nc2cc(C#N)c(C#N)cc2[nH]c1=O	0	0	0	0	0	0
C[C@H](CO)N1C[C@H](C)[C@@H](CN(C)C(=O)NC2CCCCC2)Oc2c(NC(=O)c3ccncc3)cccc2C1=O	0	0	0	0	0	0
SMILES	M5 antag	CHRM4 agonist	M5 ag	M4 antag	CHRM4 PAM	M5 PAM
C=CCN1C(=O)S/C(=C\c2ccc(N3CCOCC3)cc2C)C1=O	0	0	0	0	27.3	0
Cc1ccccc1C(=O)NNC(=O)CCC(=O)Nc1cccc(Cl)c1C	0	0	0	0	0	19.3
CCOC(=O)C1=C[C@@H](C(C)(C)C)N(S(=O)(=O)c2ccc(C)cc2)[C@H]1c1cccc(Cl)c1	0	0	0	0	0	0
COc1ccc(CN(C)C(=O)c2cc(-c3ccccc3)nc3ccc(C)cc23)c(OC)c1	0	0	0	31	0	0
CC1(C)OC(=O)CC1C(=O)NCc1ccccc1 (stereo not given)	0	0	0	0	0	25
CCCc1nc2sc3c(c2c(=O)[nH]1)CCCC3	0	0	0	0	0	18
COc1ccc(C[C@@H]2CN3C(=NC[C@@H]3Cc3ccc(O)cc3)N2C[C@H](C)NC(=O)CCC2CCCCC2)cc1	0	0	0	28	0	0
COC(=O)c1ccc(NC(=S)NC2CCCCC2C)cc1 (stereo not given)	29	0	0	0	0	0
COc1ccc(C(=O)c2coc3ccc(OC(C)=O)cc23)cc1	29.2	0	0	0	0	0
CCCn1nnc2c(=O)oc3ccccc3c21	0	0	0	0	0	0
CN(C)CC(=O)N[C@@H]1CC[C@@H](CC(=O)NCCN2CCCCC2)O[C@@H]1CO	0	0	0	0	0	20
O=C1NC(=O)C(Cc2c[nH]c3ccccc23)N1 (stereo not given)	0	0	0	0	0	0
O=C(CCCn1c(=O)[nH]c2ccsc2c1=O)N1CCCCC1	0	0	0	0	0	26
O=C(NCc1cccnc1)c1cccc(S(=O)(=O)N2CCOCC2)c1	0	0	0	0	0	31
COCCCn1c(SCC(=O)NC(C)C)nnc1-c1ccccc1	0	0	0	0	0	18.9
O=C(O)c1cccc(N2C(=O)c3cccc4c(Cl)ccc(c34)C2=O)c1	0	0	0	0	0	0
COc1ccc(C(=O)Nc2c3c(nn2-c2ccc(Cl)cc2)CS(=O)(=O)C3)cc1	0	0	0	0	0	25
CCOc1cccc(/C=C(/C#N)c2nc3ccccc3[nH]2)c1OCC(=O)O	0	0	0	0	0	0
OC[C@@H]1CN(CCNc2ccccc2)C[C@H](n2cnc3c(NCc4ccncc4)ncnc32)O1	0	0	0	0	0	0
CCOC(=O)c1c(C)[nH]c(C)c1S(=O)(=O)NCCN1CCN(c2cc(Cl)ccc2C)CC1	0	0	0	0	0	0
C=CCc1cc(Cl)ccc1OCCCn1ccnc1	0	0	0	0	0	0
CC(C)(C)NC(=O)CSc1nnc(-c2ccccn2)n1Cc1ccccc1	0	0	0	0	0	0
COc1ccccc1C(=O)N/C(=C\c1cn(C)c2ccccc12)C(=O)NCCCN1CCOCC1	0	0	0	0	0	0
Cc1[nH]c(=O)[nH]c(=O)c1S(=O)(=O)N1CCC(C(=O)N2CCN(c3cccc(C(F)(F)F)c3)CC2)CC1	0	0	0	0	0	0
COc1cccc(CNCCc2c[nH]c3ccccc23)c1OCc1ccccc1	29	38	0	0	0	0
O=C(CN1C(=O)C(=O)N(C2CCCC2)C1=O)Nc1ccc([N+](=O)[O-])cc1	0	0	0	0	0	0
